Measurements taken from ChEMBL document CHEMBL5154635, “Expedited Approach toward the Rational Design of Noncovalent SARS-CoV-2 Main Protease Inhibitors” (J Med Chem, 2022).

Columns and labels:
[1] = tested on: SARS-CoV-2; assay: Antiviral activity against SARS-Cov-2 USA-WA1/2020 isolate infected in African green monkey Vero E6 cells measured after 48 hrs of postinfection by immunofluorescence assay; type: functional, organism-based; conditions: Severe acute respiratory syndrome coronavirus 2, USA-WA1/2020, Vero C1008, 48 h
[2] = Cytotoxicity against African green monkey Vero E6 cells assessed as cell viability incubated for 5 days by neutral red uptake based microplate reader method; type: toxicity, Vero C1008; conditions: chlorocebus sabaeus, time 5 day
Outline: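 Vero E6 cells seeded and grown for 24 h, then washed. Serial compound dilutions added in serum-free medium for 5 days at 37 °C. Neutral red (40 μg/mL) taken up for 2–4 h, with absorbance read at 540 nm. CC50 from variable-slope dose-response fit.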

[3] = target: T1, Replicase polyprotein 1ab (Severe acute respiratory syndrome coronavirus 2, UniProt P0DTD1); assay: Non-covalent inhibition of SARS-Cov-2 -Mpro incubated for 30 mins using FRET substrate measured for 1 hr by FRET-based enzymatic assay
[4] = Covalent inhibition of Enterovirus-D68 2Apro incubated for 30 mins using FRET substrate measured for 1 hr by FRET-based enzymatic assay
Outline: (§1)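 Reaction started with the corresponding peptide FRET substrate (final 10 μM) and read at ex 360/em 460 nm at 30 °C for 1 h. Initial velocity taken by linear regression over the first 15 min.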

[5] = Covalent inhibition of HCoV-OC43 -Mpro incubated for 30 mins using FRET substrate measured for 1 hr by FRET-based enzymatic assay; design: species or system unidentified human coronavirus
[6] = target: T2, Calpain-1 catalytic subunit (Homo sapiens, UniProt P07384); assay: Covalent inhibition of Calpain 1 (unknown origin) incubated for 1 hr by FRET-based enzymatic assay
T2 sequence (P07384 whole entry): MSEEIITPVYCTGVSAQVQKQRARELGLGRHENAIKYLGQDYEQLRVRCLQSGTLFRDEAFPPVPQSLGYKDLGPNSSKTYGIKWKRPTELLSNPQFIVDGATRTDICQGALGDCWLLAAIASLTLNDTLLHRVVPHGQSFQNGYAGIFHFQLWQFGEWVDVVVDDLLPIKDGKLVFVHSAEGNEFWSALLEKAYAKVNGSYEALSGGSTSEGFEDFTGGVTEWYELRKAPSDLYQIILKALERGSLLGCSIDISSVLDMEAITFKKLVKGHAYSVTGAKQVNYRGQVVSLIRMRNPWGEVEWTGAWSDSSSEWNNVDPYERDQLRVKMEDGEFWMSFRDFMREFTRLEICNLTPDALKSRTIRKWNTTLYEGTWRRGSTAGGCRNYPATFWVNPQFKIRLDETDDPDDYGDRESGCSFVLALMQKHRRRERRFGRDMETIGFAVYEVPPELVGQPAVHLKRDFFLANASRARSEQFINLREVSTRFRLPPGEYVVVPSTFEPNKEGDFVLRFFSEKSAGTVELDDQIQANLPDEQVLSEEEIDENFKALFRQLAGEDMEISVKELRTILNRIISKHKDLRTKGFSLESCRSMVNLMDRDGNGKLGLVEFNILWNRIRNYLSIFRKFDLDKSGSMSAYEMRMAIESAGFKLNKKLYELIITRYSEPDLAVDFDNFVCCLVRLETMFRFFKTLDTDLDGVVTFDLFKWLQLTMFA
Outline: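 Calpain 1 in buffer of 50 mM HEPES, 50 mM NaCl, 10 mM DTT and 5 mM CaCl2 (pH 7.5), with test compound at serial concentrations. The reaction is started with N-succinyl-Leu-Leu-Val-Tyr-AMC (4 mM stock). Fluorescence (ex 360, em 460 nm) is read for 1 h at 30 °C.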

[7] = Covalent inhibition of MERS-CoV -Mpro incubated for 30 mins using FRET substrate measured for 1 hr by FRET-based enzymatic assay; design: species or system Middle East respiratory syndrome-related coronavirus
[8] = Covalent inhibition of SARS-Cov -Mpro incubated for 30 mins using FRET substrate measured for 1 hr by FRET-based enzymatic assay; design: species or system Severe acute respiratory syndrome-related coronavirus
[9] = Covalent inhibition of Enterovirus-A17 3Cpro incubated for 30 mins using FRET substrate measured for 1 hr by FRET-based enzymatic assay; outline: as §1
[10] = Covalent inhibition of Enterovirus-D68 3Cpro incubated for 30 mins using FRET substrate measured for 1 hr by FRET-based enzymatic assay; outline: as §1
[11] = target: T3, Procathepsin L (Homo sapiens, UniProt P07711); assay: Covalent inhibition of Cathepsin L (unknown origin) incubated for 30 mins using FRET substrate measured for 1 hr by FRET-based enzymatic assay
[12] = Covalent inhibition of Enterovirus-A17 2Apro incubated for 30 mins using FRET substrate measured for 1 hr by FRET-based enzymatic assay; outline: as §1
[13] = Selectivity Index, ratio of CC50 for african green monkey vero E6 cells to EC50 for antiviral activity against SARS-Cov-2 USA-WA1/2020 isolate infected in African green monkey Vero E6 cells; type: toxicity, Vero C1008; conditions: read-out: Ratio CC50/EC50
[14] = Non-covalent inhibition of SARS-Cov -Mpro incubated for 30 mins using FRET substrate measured for 1 hr by FRET-based enzymatic assay; design: species or system Severe acute respiratory syndrome-related coronavirus
[15] = target: T2, Calpain-1 catalytic subunit; assay: Non-covalent inhibition of Calpain 1 (unknown origin) incubated for 1 hr by FRET-based enzymatic assay
Outline: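 Calpain 1 in 50 mM HEPES, 50 mM NaCl, 10 mM DTT, 5 mM CaCl2, pH 7.5. Reaction started with N-succinyl-Leu-Leu-Val-Tyr-AMC (4 mM stock).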

[16] = target: T3, Procathepsin L; assay: Non-covalent inhibition of Cathepsin L (unknown origin) incubated for 30 mins using FRET substrate measured for 1 hr by FRET-based enzymatic assay
Outline: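 Cathepsin L activated for 30 min at 30 °C in 20 mM sodium acetate, 1 mM EDTA, 5 mM DTT, pH 5.5. 300 pM enzyme preincubated with compound for 30 min at 30 °C.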

[17] = target: T1, Replicase polyprotein 1ab; assay: Non-covalent inhibition of SARS-Cov-2 PLpro incubated for 30 mins using FRET substrate measured for 1 hr by FRET-based enzymatic assay
[18] = target: T1, Replicase polyprotein 1ab; assay: Stabilization in SARS-CoV-2 MPro assessed as binding constant incubated for 30 mins in presence of DTT by thermal shift binding assay
Outline: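 3 μM SARS-CoV-2 Mpro in Mpro reaction buffer with 4 mM DTT, incubated with varying compound concentrations for 30 min at 30 °C. SYPRO orange added and melt run from 20 to 90 °C at 0.05 °C/s. Tm plotted against concentration and fitted to one-site binding to give apparent Kd.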

T3 sequence (P07711 whole entry): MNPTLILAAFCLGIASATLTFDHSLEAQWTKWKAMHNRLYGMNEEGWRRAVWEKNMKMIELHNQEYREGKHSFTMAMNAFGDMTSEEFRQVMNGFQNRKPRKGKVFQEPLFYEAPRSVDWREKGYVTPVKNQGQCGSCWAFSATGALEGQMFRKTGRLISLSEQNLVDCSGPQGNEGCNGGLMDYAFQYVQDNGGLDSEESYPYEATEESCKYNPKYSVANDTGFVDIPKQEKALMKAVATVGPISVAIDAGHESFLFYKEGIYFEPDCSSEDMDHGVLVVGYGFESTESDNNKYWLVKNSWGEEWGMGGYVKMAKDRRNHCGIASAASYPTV

Structure (SMILES)	CC50 at 120 h [2] [µM]	IC50 [3] [µM]	further results
CC(C)(C)NC(=O)C(c1cccnc1)N(C(=O)c1ccco1)c1ccc(C(C)(C)C)cc1 (centres undefined)	> 125		EC50 [1]: > 20 µM
CC(C)(C)NC(=O)C(c1cnccn1)N(C(=O)c1ccco1)c1ccc(C(C)(C)C)cc1 (centres undefined)	138		
CC(C)(C)NC(=O)C(c1c[nH]cn1)N(C(=O)c1ccco1)c1ccc(C(C)(C)C)cc1 (centres undefined)		> 20	
CC(C)C[C@H](NC(=O)OCc1ccccc1)C(=O)N[C@@H](C[C@@H]1CCNC1=O)C(O)S(=O)(=O)O (some centres undefined)			IC50 [4]: > 50 µM; IC50 [5]: ≤ 0.16 µM; IC50 [6]: ≤ 0.074 µM; IC50 [7]: ≤ 0.16 µM; IC50 [8]: ≤ 0.16 µM; IC50 [9]: ≤ 0.16 µM; IC50 [10]: ≤ 0.16 µM; IC50 [11]: ≤ 0.074 µM; EC50 [1]: 1.51 µM; IC50 [12]: > 50 µM
CC(C)(C)NC(=O)C(c1cncnc1)N(C(=O)c1ccco1)c1ccc(C(C)(C)C)cc1 (centres undefined)		> 20	
C[C@H](NC(=O)C(c1cccnc1)N(C(=O)c1ccco1)c1ccc(-c2cccs2)cc1)c1ccccc1 (some centres undefined)	89.6	0.56	
O=C(NC1CCCC1)C(c1cccnc1)N(C(=O)c1ccco1)c1ccc(-c2ccccc2)cc1 (centres undefined)	> 200	4.1	
C[C@H](NC(=O)C(c1cccnc1)N(C(=O)c1ccno1)c1ccc(C2CCCCC2)cc1)c1ccccc1 (some centres undefined)	17.5		
C[C@H](NC(=O)C(c1cccnc1)N(C(=O)c1ccco1)c1ccc(-c2ccccn2)cc1)c1ccccc1 (some centres undefined)	236		
O=C(NC1CCCCC1)C(c1cccnc1)N(C(=O)c1ccco1)c1ccc(-c2ccccc2)cc1 (centres undefined)	53.5		
O=C(NC1CC1)C(c1cccnc1)N(C(=O)c1ccco1)c1ccc(-c2ccccc2)cc1 (centres undefined)		12.1	
C[C@H](NC(=O)C(c1cccnc1)N(C(=O)c1ccco1)c1ccc(C2CCCCC2)cc1)c1ccccc1 (some centres undefined)	9.61		
Cc1ccc(S(=O)(=O)CNC(=O)C(c2cccnc2)N(C(=O)c2ccco2)c2ccc(C(C)(C)C)cc2)cc1 (centres undefined)		> 20	
O=C(NCCCc1ccccc1)C(c1cccnc1)N(C(=O)c1ccco1)c1ccc(-c2ccccc2)cc1 (centres undefined)	> 200		selectivity ratio [13]: > 98; EC50 [1]: 2.04 µM
CC(C)(C)c1ccc(N(C(=O)c2ccco2)C(C(=O)NC2CCCCC2)c2cccnc2)cc1 (centres undefined)	18.2	2.39	
C[C@H](NC(=O)C(c1cccnc1)N(C(=O)c1ccco1)c1ccc(-c2ccco2)cc1)c1ccccc1 (some centres undefined)	56.4		

Structure (SMILES)	CC50 at 120 h [2] [µM]	IC50 [3] [µM]	further results
C[C@H](NC(=O)C(c1cccnc1)N(C(=O)c1ccco1)c1ccc(-c2ccccc2)cc1)c1ccccc1 (some centres undefined)	> 200	0.66	EC50 [1]: 1.61 µM
C[C@H](NC(=O)C(c1cccnc1)N(C(=O)c1ccco1)c1ccc(-n2cccc2)cc1)c1ccccc1 (some centres undefined)	> 200		selectivity ratio [13]: > 116; EC50 [1]: 1.73 µM
Cc1cccc(C)c1NC(=O)C(c1cccnc1)N(C(=O)c1ccco1)c1ccc(C(C)(C)C)cc1 (centres undefined)		> 20	
C[C@H](NC(=O)C(c1cccnc1)N(C(=O)c1cnco1)c1ccc(-c2ccccc2)cc1)c1ccccc1 (some centres undefined)	67		
C[C@H](NC(=O)[C@H](c1cccnc1)N(C(=O)c1ccco1)c1ccc(-c2ccccc2)cc1)c1ccccc1		> 20	
CC(C)(C)c1ccc(N(C(=O)c2ccco2)C(C(=O)NC2CCCC2)c2cccnc2)cc1 (centres undefined)	101		
CC(C)(C)c1ccc(N(C(=O)c2ccco2)C(C(=O)NC2CC2)c2cccnc2)cc1 (centres undefined)	52.8		
CC(C)(C)CC(C)(C)NC(=O)C(c1cccnc1)N(C(=O)c1ccco1)c1ccc(-c2ccccc2)cc1 (centres undefined)	148	2.14	
C[C@H](NC(=O)C(c1cccnc1)N(C(=O)c1ccno1)c1ccc(-c2ccccc2)cc1)c1ccccc1 (some centres undefined)	> 200		
C[C@H](NC(=O)C(c1cccnc1)N(C(=O)c1ccco1)c1ccc([Si](C)(C)C)cc1)c1ccccc1 (some centres undefined)	19.4		
C[C@H](NC(=O)C(c1cnccn1)N(C(=O)c1c[nH]cn1)c1ccc(-c2ccccc2)cc1)c1ccccc1 (some centres undefined)	148		selectivity ratio [13]: 32.6; EC50 [1]: 4.54 µM
O=C(NCC(c1ccccc1)c1ccccc1)C(c1cccnc1)N(C(=O)c1ccco1)c1ccc(-c2ccccc2)cc1 (centres undefined)	> 200		
C[C@H](NC(=O)[C@@H](c1cccnc1)N(C(=O)c1ccco1)c1ccc(-c2ccccc2)cc1)c1ccccc1	> 100	0.2	IC50 [14]: 0.27 µM; IC50 [15]: 6 µM; IC50 [16]: 10.5 µM; IC50 [17]: > 60 µM; Kd [18]: 9.43 µM
CC(C)(C)CC(C)(C)NC(=O)C(c1cccnc1)N(C(=O)c1ccco1)c1ccc(C(C)(C)C)cc1 (centres undefined)		> 20	
C[C@H](NC(=O)C(c1cnccn1)N(C(=O)c1ccco1)c1ccc(-c2ccccc2)cc1)c1ccccc1 (some centres undefined)	> 200		selectivity ratio [13]: > 244; EC50 [1]: 0.82 µM
C[C@H](NC(=O)C(c1cccnc1)N(C(=O)c1c[nH]cn1)c1ccc(-c2ccccc2)cc1)c1ccccc1 (some centres undefined)	129		selectivity ratio [13]: 9.9; EC50 [1]: 13.1 µM
